Assays:
Listeria monocytogenes [1] = assay: Antimicrobial activity against Listeria monocytogenes clinical isolate at 200 ug/disk incubated for 20 +/- 4 hrs by agar disk diffusion method; assay type: functional; conditions: read-out: DIZ
Enterococcus faecium [2] = assay: Antimicrobial activity against Enterococcus faecium AUS0004 at 15 ug/disk incubated for 20 +/- 4 hrs by agar disk diffusion method; assay type: functional; conditions: read-out: DIZ
Enterococcus faecalis [3] = assay: Antimicrobial activity against Enterococcus faecalis ATCC 29212 at 15 ug/disk incubated for 20 +/- 4 hrs by agar disk diffusion method; assay type: functional; conditions: read-out: DIZ
Enterococcus faecalis [4] = assay: Antimicrobial activity against Enterococcus faecalis ATCC 29212 at 5 ug/disk incubated for 20 +/- 4 hrs by agar disk diffusion method; assay type: functional; conditions: read-out: DIZ
Enterococcus faecium [5] = assay: Antimicrobial activity against Enterococcus faecium AUS0004 at 5 ug/disk incubated for 20 +/- 4 hrs by agar disk diffusion method; assay type: functional; conditions: read-out: DIZ
Enterococcus faecium [6] = assay: Antimicrobial activity against Enterococcus faecium AUS0004 at 30 ug/disk incubated for 20 +/- 4 hrs by agar disk diffusion method; assay type: functional, organism-based
Enterococcus faecalis [7] = assay: Antimicrobial activity against Enterococcus faecalis ATCC 29212 at 30 ug/disk incubated for 20 +/- 4 hrs by agar disk diffusion method; assay type: functional, organism-based
Streptococcus pyogenes = assay: Antimicrobial activity against Streptococcus pyogenes clinical isolate at 50 ug/disk incubated for 20 +/- 4 hrs by agar disk diffusion method; assay type: functional; conditions: read-out: DIZ
Method in brief: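 Plates of MH + 5% horse blood were swabbed with a 0.5 McFarland inoculum and received discs with 50 μg compound (from 5 g/L in DMSO) plus a 10 μL DMSO control disc. Incubation at 35 ± 2 °C aerobically with 5% CO2 for 20 ± 4 h, then zone diameters measured.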

Pseudomonas aeruginosa = assay: Antimicrobial activity against Pseudomonas aeruginosa clinical isolate at 50 ug/disk incubated for 20 +/- 4 hrs by agar disk diffusion method; assay type: functional; conditions: read-out: DIZ
Method in brief: (§1)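 Agar disk diffusion on Mueller-Hinton agar swab-seeded from a 0.5 McFarland inoculum (about 10^8 CFU/ml). Cellulose discs got 50 μg compound (10 μl of 5 g/L in DMSO); a 10 μL DMSO disc was the control. Incubated aerobically at 35 ± 2 °C for 20 ± 4 h, then growth-inhibition diameters measured.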

Enterococcus faecalis [8] = assay: Antimicrobial activity against Enterococcus faecalis ATCC 29212 at 50 ug/disk incubated for 20 +/- 4 hrs by agar disk diffusion method; assay type: functional; conditions: read-out: DIZ; method in brief: as §1
Enterococcus faecium [9] = assay: Antimicrobial activity against Enterococcus faecium AUS0004 at 50 ug/disk incubated for 20 +/- 4 hrs by agar disk diffusion method; assay type: functional; conditions: read-out: DIZ; method in brief: as §1
Klebsiella pneumoniae = assay: Antimicrobial activity against Klebsiella pneumoniae clinical isolate at 50 ug/disk incubated for 20 +/- 4 hrs by agar disk diffusion method; assay type: functional; conditions: read-out: DIZ; method in brief: as §1
Bacteroides fragilis = assay: Antimicrobial activity against Bacteroides fragilis ATCC 25285 at 50 ug/disk incubated for 20 +/- 4 hrs by agar disk diffusion method; assay type: functional; conditions: read-out: DIZ
Method in brief: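 Anaerobic disk diffusion: MH agar + 5% horse blood seeded from a 0.5 McFarland swab, with discs of 50 μg compound (10 μl of 5 g/L DMSO solution) and a DMSO control disc. Kept at 35 ± 2 °C under anaerobic conditions for 20 ± 4 h; inhibition diameters recorded.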

Clostridium perfringens = assay: Antimicrobial activity against Clostridium perfringens clinical isolate at 50 ug/disk incubated for 20 +/- 4 hrs by agar disk diffusion method; assay type: functional; conditions: read-out: DIZ
Method in brief: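 Agar disk diffusion on MH agar with 5% horse blood (MHF), surface-seeded by swab from a 0.5 McFarland inoculum (about 10^8 CFU/ml). Cellulose discs received 10 μl of a 5 g/L DMSO solution (50 μg). A DMSO-only disc served as control. Anaerobic incubation at 35 ± 2 °C for 20 ± 4 h; growth-inhibition diameter measured in mm.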

Staphylococcus aureus = assay: Antimicrobial activity against Staphylococcus aureus ATCC 29213 at 50 ug/disk incubated for 20 +/- 4 hrs by agar disk diffusion method; assay type: functional; conditions: read-out: DIZ; method in brief: as §1
Escherichia coli [10] = assay: Antimicrobial activity against Escherichia coli clinical isolate at 50 ug/disk incubated for 20 +/- 4 hrs by agar disk diffusion method; assay type: functional; conditions: read-out: DIZ; method in brief: as §1
Enterobacter cloacae = assay: Antimicrobial activity against Enterobacter cloacae clinical isolate at 50 ug/disk incubated for 20 +/- 4 hrs by agar disk diffusion method; assay type: functional; conditions: read-out: DIZ; method in brief: as §1
Listeria monocytogenes [11] = assay: Antimicrobial activity against Listeria monocytogenes clinical isolate at 50 ug/disk incubated for 20 +/- 4 hrs by agar disk diffusion method; assay type: functional; conditions: read-out: DIZ
Method in brief: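 Disk diffusion on MH agar with 5% horse blood, seeded by swab from a 0.5 McFarland suspension. Discs held 50 μg compound from a 5 g/L DMSO solution, with a DMSO-only control disc. Aerobic incubation at 35 ± 2 °C for 20 ± 4 h; inhibition zone diameter read.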

Kocuria rhizophila = assay: Antimicrobial activity against Kocuria rhizophila clinical isolate at 50 ug/disk incubated for 20 +/- 4 hrs by agar disk diffusion method; assay type: functional; conditions: read-out: DIZ; method in brief: as §1
Acinetobacter baumannii = assay: Antimicrobial activity against Acinetobacter baumannii clinical isolate at 50 ug/disk incubated for 20 +/- 4 hrs by agar disk diffusion method; assay type: functional; conditions: read-out: DIZ; method in brief: as §1
Enterococcus faecium [12] = assay: Antimicrobial activity against Enterococcus faecium HM1070 at 50 ug/disk incubated for 20 +/- 4 hrs by agar disk diffusion method; assay type: functional; conditions: read-out: DIZ; method in brief: as §1
Escherichia coli [13] = assay: Antimicrobial activity against Escherichia coli ATCC 25922 at 50 ug/disk incubated for 20 +/- 4 hrs by agar disk diffusion method; assay type: functional; conditions: read-out: DIZ; method in brief: as §1
Bacillus subtilis = assay: Antimicrobial activity against Bacillus subtilis clinical isolate at 50 ug/disk incubated for 20 +/- 4 hrs by agar disk diffusion method; assay type: functional; conditions: read-out: DIZ; method in brief: as §1
Listeria monocytogenes [14] = assay: Antimicrobial activity against Listeria monocytogenes clinical isolate at 5 ug/disk incubated for 20 +/- 4 hrs by agar disk diffusion method; assay type: functional; conditions: read-out: DIZ
Enterococcus faecalis [15] = assay: Antimicrobial activity against Enterococcus faecalis ATCC 29212 at 300 ug/disk incubated for 20 +/- 4 hrs by agar disk diffusion method; assay type: functional; conditions: read-out: DIZ
Enterococcus faecium [16] = assay: Antimicrobial activity against Enterococcus faecium AUS0004 at 300 ug/disk incubated for 20 +/- 4 hrs by agar disk diffusion method; assay type: functional; conditions: read-out: DIZ
Enterococcus faecium [17] = assay: Antimicrobial activity against Enterococcus faecium AUS0004 at 10 ug/disk incubated for 20 +/- 4 hrs by agar disk diffusion method; assay type: functional; conditions: read-out: DIZ
Listeria monocytogenes [18] = assay: Antimicrobial activity against Listeria monocytogenes clinical isolate at 30 ug/disk incubated for 20 +/- 4 hrs by agar disk diffusion method; assay type: functional; conditions: read-out: DIZ
Enterococcus faecium [19] = assay: Antimicrobial activity against Enterococcus faecium AUS0004 at 2 ug/disk incubated for 20 +/- 4 hrs by agar disk diffusion method; assay type: functional; conditions: read-out: DIZ

Q: For C[C@@H]1O[C@@H]1P(=O)(O)O [FOSFOMYCIN], which zone of inhibition at 200 µg/disc (Listeria monocytogenes [1]) is on record?
A: 6 mm

Q: Which zone of inhibition at 15 µg/disc (Enterococcus faecium [2]) does the source give for CC[C@H]1OC(=O)[C@H](C)[C@@H](O[C@H]2C[C@@](C)(OC)[C@@H](O)[C@H](C)O2)[C@H](C)[C@@H](O[C@@H]2O[C@H](C)C[C@H](N(C)C)[C@H]2O)[C@](C)(O)C[C@@H](C)C(=O)[C@H](C)[C@@H](O)[C@]1(C)O [ERYTHROMYCIN] here?
A: 6 mm

Q: What about the zone of inhibition at 15 µg/disc (Enterococcus faecalis [3]) of the same molecule?
A: 20 mm

Q: With CO[C@H]1/C=C/O[C@@]2(C)Oc3c(C)c(O)c4c(O)c(c(/C=N/N5CCN(C)CC5)c(O)c4c3C2=O)NC(=O)/C(C)=C\C=C\[C@H](C)[C@H](O)[C@@H](C)[C@@H](O)[C@@H](C)[C@H](OC(C)=O)[C@@H]1C [RIFAMPIN] as the molecule, how does the zone of inhibition at 5 µg/disc (Enterococcus faecalis [4]) read?
A: 21 mm

Q: What about the zone of inhibition at 5 µg/disc (Enterococcus faecium [5]) of the same molecule?
A: 9 mm

Q: Which inhibition zone (IZ) (Enterococcus faecium [6]) does the source give for GENTAMICIN here?
A: 17 mm

Q: What about the inhibition zone (IZ) (Enterococcus faecalis [7]) of the same molecule?
A: 14 mm

Q: For O=C(Nc1nnc(-c2ccc(C(F)(F)F)cc2)o1)c1ccc(Cl)cc1, which zone of inhibition at 50 µg/disc (Streptococcus pyogenes) is on record?
A: 6 mm

Q: And the zone of inhibition at 50 µg/disc (Pseudomonas aeruginosa)?
A: 6 mm

Q: What about the zone of inhibition at 50 µg/disc (Enterococcus faecalis [8]) of the same molecule?
A: 10 mm

Q: And the zone of inhibition at 50 µg/disc (Enterococcus faecium [9])?
A: 9 mm

Q: What about the zone of inhibition at 50 µg/disc (Klebsiella pneumoniae) of the same molecule?
A: 6 mm

Q: What about the zone of inhibition at 50 µg/disc (Bacteroides fragilis) of the same molecule?
A: 9 mm

Q: What about the zone of inhibition at 50 µg/disc (Clostridium perfringens) of the same molecule?
A: 6 mm

Q: What about the zone of inhibition at 50 µg/disc (Staphylococcus aureus) of the same molecule?
A: 9 mm

Q: What about the zone of inhibition at 50 µg/disc (Escherichia coli [10]) of the same molecule?
A: 6 mm

Q: And the zone of inhibition at 50 µg/disc (Enterobacter cloacae)?
A: 6 mm

Q: And the zone of inhibition at 50 µg/disc (Listeria monocytogenes [11])?
A: 16 mm

Q: What about the zone of inhibition at 50 µg/disc (Kocuria rhizophila) of the same molecule?
A: 14 mm

Q: And the zone of inhibition at 50 µg/disc (Acinetobacter baumannii)?
A: 6 mm

Q: And the zone of inhibition at 50 µg/disc (Enterococcus faecium [12])?
A: 11 mm

Q: And the zone of inhibition at 50 µg/disc (Escherichia coli [13])?
A: 6 mm

Q: What about the zone of inhibition at 50 µg/disc (Bacillus subtilis) of the same molecule?
A: 13 mm

Q: CC1COc2c(N3CCN(C)CC3)c(F)cc3c(=O)c(C(=O)O)cn1c23 (centres undefined) [OFLOXACIN] was tested. Which zone of inhibition at 5 µg/disc (Listeria monocytogenes [14]) did it give?
A: 21 mm

Q: With CN[C@@H]1[C@H](O[C@H]2[C@H](O[C@H]3[C@H](O)[C@@H](O)[C@H](N=C(N)N)[C@@H](O)[C@@H]3N=C(N)N)O[C@@H](C)[C@]2(O)C=O)O[C@@H](CO)[C@H](O)[C@H]1O [STREPTOMYCIN] as the molecule, how does the zone of inhibition at 300 µg/disc (Enterococcus faecalis [15]) read?
A: 16 mm

Q: What about the zone of inhibition at 300 µg/disc (Enterococcus faecium [16]) of the same molecule?
A: 22 mm

Q: With C[C@@H](O)[C@H]1C(=O)N2C(C(=O)O)=C(SCCNC=N)C[C@H]12 [IMIPENEM ANHYDROUS] as the molecule, how does the zone of inhibition at 10 µg/disc (Enterococcus faecium [17]) read?
A: 6 mm

Q: With CO[C@@]1(NC(=O)[C@H](C(=O)O)c2ccc(O)cc2)C(=O)N2C(C(=O)O)=C(CSc3nnnn3C)CO[C@@H]21 as the molecule, how does the zone of inhibition at 30 µg/disc (Listeria monocytogenes [18]) read?
A: 15 mm

Q: How did the zone of inhibition at 2 µg/disc (Enterococcus faecium [19]) turn out when CC1(C)S[C@@H]2[C@H](NC(=O)[C@H](N)c3ccccc3)C(=O)N2[C@H]1C(=O)O [AMPICILLIN] was run?
A: 6 mm

Source: ChEMBL document CHEMBL4364345, “Synthesis and evaluation of 1,3,4-oxadiazole derivatives for development as broad-spectrum antibiotics” (Bioorg Med Chem, 2019)
